# Compounds with a hit are over-represented: about 4.3% of the library has one in this group of screens.
# CHO parental Ca: signal in parental CHO cells, OX1R antagonist counter-screen; parental CHO-K1, ATP-induced calcium, Fluo-8 fluorescence; inhibition, % at 5.6 µM; 330,000 compounds, 0.63% hits; AID 463079;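 active = inhibition above that plate's mean sample inhibition plus 3 SD, cut at about 26% in these data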;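 note: 0% = ATP-challenged DMSO wells and 100% = DMSO wells without ATP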
#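 Measured by: calcium-sensitive Fluo-8 fluorescence / Test system: CHO parental line / Controls: ATP-challenged DMSO wells low, unchallenged DMSO wells high / Measure: % inhibition / Compound: single nominal dose of 5.6 µM per compound / Replicates: single well per compound, no replicates / Reagent: ATP as calcium-mobilizing challenge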
# TAAR1 antagonist: human TAAR1 antagonism | 360,000 compounds, 1.5% hits | Q96RJ0 | CHO RD-HGA16 TAAR1, Fluo-8 calcium fluorescence, antagonist | inhibition, % at 3 µM;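 active = inhibition above a per-plate cutoff, the mean inhibition of test compounds on that plate plus 3 SD, cut at about 49% in these data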;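 note: 0% = DMSO plus EC80 beta-PEA response and 100% = DMSO alone without agonist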
#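 test system = CHO RD-HGA16 cells bearing hTAAR1 | replication = singlicate | controls = DMSO-only wells and EC80 β-PEA-stimulated wells | reagent = EC80 β-phenethylamine stimulus | read-out basis = percent inhibition of PEA-evoked calcium signal, max/basal emission ratio | schedule = seeding 17-24 h prior, 75-min 37 °C, 30-min RT dye loading | signal = kinetic Fluo-8 calcium fluorescence measurement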
# OX1R antag-1: OX1R (human) antagonism; OX1R-expressing cells, FRET antagonist read-out; inhibition, % at 6.6 µM; 330,000 compounds, 1.8% hits; in the data active = inhibition mostly above about 38%, no sharp cut-off; inactive = mostly below about 40%;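 note: 0% = agonist challenge alone and 100% = reference antagonist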
# TAAR1 ag: agonists of human TAAR1. CHO RD-HGA16 TAAR1, Fluo-8 calcium fluorescence; vehicle wells 0%, saturating PEA agonist 100%. activation, % at 3 µM. 360,000 compounds, 0.99% hits;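 active = activation above the mean activation of all test compounds in the run plus 3 SD, cut at about 38% in these data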
#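 Test system: RD-HGA16 (CHO) cells co-expressing Gα16 and hTAAR1; dosing: one-point dosing at 3 µM (nominal); timing: 17-24 h seeding, 75 min 37 °C dye, 30 min RT; signal: kinetic Fluo-8 calcium fluorescence; read-out basis: % activation relative to PEA EC100 response; controls: DMSO and PEA EC100; replicates: n 1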
# GalR3 antag: human GalR3 antagonism; AID 651719; 360,000 compounds, 0.44% hits; inhibition, % at 3 µM; HEK293 GalR3-CNG cAMP membrane potential fluorescence; galR3 body fused to GalR1 C-terminus; O60755;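 active = inhibition above the screen-wide average plus 3 SD, cut at about 13% in these data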;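 note: forskolin and galanin both at EC90 stimulate the cells; cAMP rise reported by CNG channel membrane potential dye signal; 0% = forskolin plus galanin with DMSO and 100% = forskolin alone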
# Target sequence (O60755 1-299 limits assumed): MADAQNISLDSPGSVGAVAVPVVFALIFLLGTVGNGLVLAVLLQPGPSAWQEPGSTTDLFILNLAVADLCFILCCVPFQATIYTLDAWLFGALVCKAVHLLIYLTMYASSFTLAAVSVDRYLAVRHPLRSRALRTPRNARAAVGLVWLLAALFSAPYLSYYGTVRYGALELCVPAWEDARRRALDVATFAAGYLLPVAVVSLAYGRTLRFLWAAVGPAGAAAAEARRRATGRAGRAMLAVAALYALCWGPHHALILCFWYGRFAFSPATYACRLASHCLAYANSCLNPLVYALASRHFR
# OX1R antag-2: human HCRTR1 antagonism. CHO/OX1R cells, Fluo-8 calcium fluorescence, orexin A. 330,000 compounds, 0.43% hits. inhibition, % at 5 µM;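 active = inhibition above its plate's threshold, mean inhibition of all tested compounds on the plate plus 3 SD, cut at about 37% in these data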;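 note: 0% = orexin A challenge wells and 100% = SB-334867-A antagonist wells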
# GalR3 conf: GalR3 (human) antagonism, confirmation | shares compounds with GalR3 antag | HEK293 GalR3 CNG cAMP biosensor, membrane potential fluorescence; galR3 fused to GalR1 carboxy tail; challenged with forskolin and galanin at EC90 | inhibition, % at 3 µM | 1,600 compounds, 59% hits;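 active = inhibition above the primary screen's cutoff, the mean inhibition of all screened compounds plus 3 SD, cut at about 13% in these data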;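 note: 0% = forskolin plus galanin and 100% = forskolin alone with DMSO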
# HEK-CNG parental: parental cell agonism counter-screen for GalR3 antagonists | HEK293-CNG parental cells, cAMP membrane potential fluorescence; normalised: DMSO wells 0%, forskolin wells 100% | 1,600 compounds, 10% hits | shares compounds with GalR3 antag | activation, % at 3 µM | AID 652268; in the data active = activation above about 1.3%
# * = called active by the depositor; . = no result shown.
SMILES,CHO parental Ca,TAAR1 antagonist,OX1R antag-1,TAAR1 ag,GalR3 antag,OX1R antag-2,GalR3 conf,HEK-CNG parental
CCC1=Nc2cc(C(=O)NCC3CCCO3)ccc2Sc2ccc(Cl)cc21 (configuration not stated),-23,-2,11,10,16*,-31,9,0
O=C(Nc1nc(-c2ccc3c(c2)OCCO3)cs1)c1ccc(S(=O)(=O)N2CCCCC2)cc1,2,-9,8,1,20*,3,15*,-1
COC(=O)C1CCCCN1C(=O)c1cc(COc2cccc3cccnc23)on1 (configuration not stated),-3,-2,15,1,1,-10,.,.
O=C(NCc1cc2ccccc2[nH]1)C1CCC(=O)N(CC2CCCCC2)C1 (configuration not stated),.,0,.,1,-9,.,.,.
O=c1cc(-c2cccc(F)c2)[nH]c2ccccc12,0,-3,4,15,2,3,.,.
O=c1cc(-c2ccccc2)[nH]c2ccc(F)cc12,-9,11,11,1,20*,3,5,1
CN(Cc1ccccc1)C(=O)c1cc2ccccc2o1,-10,10,10,2,-2,6,.,.
Cc1ccc(S(=O)(=O)N2CCN(C(=O)COC(=O)CCOc3ccc(C(C)(C)C)cc3)CC2)cc1,25,-3,19,0,20*,37,20*,-1
O=C(NC1CCN(Cc2ccccc2)CC1)c1ccc(S(=O)(=O)NCc2ccco2)cc1,-5,-20,27,4,63*,-6,52*,0
O=C(NCc1ccccc1)C1C(=O)Nc2ccccc2C(=O)N1Cc1ccccc1 (configuration not stated),.,-3,.,3,-8,.,.,.
Cn1c(/C(C#N)=C(\O)c2ccc([N+](=O)[O-])cc2)nc2ccccc21,-11,8,20,5,-6,-14,.,.
COc1ccc2[nH]cc(CCNC(=O)CC[C@H]3O[C@@H](n4cc(C)c(=O)[nH]c4=O)C[C@@H]3O)c2c1,-8,-22,2,2,-4,-4,.,.
O=C(NCC1CCCO1)c1ccc(Br)s1 (configuration not stated),-2,10,15,1,2,-13,.,.
CC(=O)c1ccc(N2CCN(S(=O)(=O)c3ccc4c(c3)CC(C)N4C(C)=O)CC2)cc1 (configuration not stated),30,-4,25,5,98*,42*,106*,0
Cc1cccc(NC(=O)CN(C)S(=O)(=O)c2ccc(-c3ccc(=O)[nH]n3)s2)c1C,-23,-12,12,2,80*,-25,12,0
COc1cccc(C2N(c3ccccc3)CCN2c2ccccc2)c1OC,-17,-30,18,2,14*,-1,9,0
CCOC(=O)CSc1ccc2ccccc2n1,-7,-15,9,1,-2,-16,.,.
O=C(C1CCC1)N1CCN(Cc2ccccc2)CC1,-2,-2,9,7,1,-8,.,.
CCCCn1c(N)c(N(Cc2ccccc2OC)C(=O)C(C)Oc2cccc(Cl)c2)c(=O)[nH]c1=O (configuration not stated),.,-25,.,1,-6,.,.,.
O=C(Nc1cccc(Cl)c1)OCCOC(=O)Nc1cccc(Cl)c1,.,18,.,0,-8,.,.,.
OCCC#Cc1ccc(CN2CCN(C3CCCCC3)C(CCO)C2)cc1 (configuration not stated),-2,-11,6,2,13*,-14,0,0
Cc1[nH][nH]c(=O)c1C(c1ccc(-c2cccc(C(=O)O)c2)o1)c1c(C)[nH][nH]c1=O,-4,-19,41,1,-1,-8,.,.
O=C(/C=C/c1ccc(F)cc1)c1cc(Br)ccc1O,-21,-5,6,-2,5,-28,.,.

# High-throughput results deposited in PubChem BioAssay by The Scripps Research Institute Molecular Screening Center.
